In ChEMBL document CHEMBL5712908, “A genome-wide RNAi screen reveals essential therapeutic targets of breast cancer stem cells” (2019):
Calls of active or inactive are those of the source. The rule behind the calls is not given here.

Experiments:
SUM-159-PT [1] = assay: Anticancer activity against human SUM159 cells assessed as decrease in secondary tumor sphere formation incubated for 72 hrs by Extreme limiting dilution analysis; format: functional, cell-based
Summary of the method: (§1)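 Cells drug-treated in adherent culture for 72 h, then plated as single cells in ultra-low attachment 96-well plates in serum-free mammary epithelium basal medium. Plating at 25/10/5/3/2/1 cells per well, 18–36 wells per condition. Wells with ≥1 sphere after 10 days scored positive. Secondary spheres were made by dissociating primary spheres. Frequency by ELDA; n = 4; pairwise chi-square test.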

SUM-159-PT [2] = assay: Induction of apoptosis in human SUM159 cells expressing ALDHbr upto 5 uM incubated for 72 hrs by ALDEFLUOR/YO-PRO-3/ Hoechst 33342 staining based high content imaging microscopic analysis; format: functional, cell-based
Summary of the method: (§2)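 SUM159 at 3,000 cells/well on collagen plates, dosed at 6, 24 and 48 h post-seeding; 0.1% DMSO negative control, cisplatin positive control. At 72 h stained 30 min at 37°C with ALDEFLUOR, YO-PRO-3 and Hoechst 33342, then imaged ice-cold. YO-PRO-3-positive nuclei (above untreated signal) counted over total cells, per ALDHbr/ALDH- subpopulation; n = 6.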

SUM-159-PT [3] = assay: Anticancer activity against human SUM159 cells assessed as decrease in primary tumor sphere formation incubated for 72 hrs by Extreme limiting dilution analysis; format: functional, cell-based; summary of the method: as §1
Breast cancer cell line [4] = assay: Antitumor activity against human CRCM404 negative breast cancer cells orthotopically xenografted in NSG mouse model of PDX assessed as reduction in tumor volume at 3 mg/kg, ip daily for 14 days; format: functional, organism-based; conditions: time 14.0 day
Summary of the method: (§3)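 Chemo-naïve triple-negative PDX cells injected at 100,000 per fat pad, two fat pads per NSG mouse. At ~80 mm³ tumours, mice received i.p. 3 mg/kg daily for 14 days or 50 mg/kg 5 of 7 days for 2 weeks; placebo was DMSO/HPCD 10% (1:9). Five mice (10 tumours) per group. Tumour growth monitored; after 2 weeks tumours dissociated, mouse cells excluded via anti-H2Kd, ALDHbr measured by ALDEFLUOR flow cytometry and normalised to vehicle.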

Breast cancer cell line [5] = assay: Antitumor activity against human CRCM404 negative breast cancer cells orthotopically xenografted in NSG mouse model of PDX assessed as reduction ALDHbr cells at 3 mg/kg, ip daily for 14 days by LSR2 cytometer analysis; format: functional, organism-based; conditions: time 14.0 day; summary of the method: as §3
SUM-159-PT [6] = assay: Anticancer activity against human SUM159 cells expressing BFP assessed as reduction in ALDHbr cell at 5 to 500 nM by LSR2 cytometer analysis; format: functional, cell-based; conditions: dose 5-500 nM
Breast cancer cell line [7] = assay: Antitumor activity against human CRCM434 negative breast cancer cells orthotopically xenografted in NSG mouse model of PDX assessed as reduction ALDHbr cells at 3 mg/kg, ip daily for 14 days by LSR2 cytometer analysis; format: functional, organism-based; conditions: time 14.0 day; summary of the method: as §3
SUM-159-PT [8] = assay: Antitumor activity against human SUM159 cells assessed as K-score by measuring ALDHbr cells by LSR2 cytometer; format: functional
Summary of the method: (§4)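 Cell lines exposed for 72 h in adherent culture to a range of concentrations centred on the MTS-derived IC50. ALDHbr proportion measured by ALDEFLUOR flow cytometry (LSR2). K-score is the linear regression coefficient, on log10-transformed doses, between the untreated condition and the dose predicted to give a 50% decrease or increase in ALDHbr proportion versus control.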

Breast cancer cell line [9] = assay: Antitumor activity against human reimplanted CRCM494 negative breast cancer cells orthotopically xenografted in NSG mouse model of PDX assessed as reduction tumor volume at 3 mg/kg, ip daily for 14 days by limiting dilation analysis; format: functional, organism-based; conditions: time 14.0 day
Summary of the method: (§5)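 After 2 weeks of i.p. treatment (3 mg/kg daily or 50 mg/kg 5 of 7 days), dissociated PDX tumour cells reimplanted into secondary NSG mice at 50, 500 or 5,000 cells. A mouse counted as tumour-bearing once a tumour reached 10 mm. bCSC frequency per 10,000 cells estimated by ELDA; pairwise chi-square test.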

Breast cancer cell line [10] = assay: Synergistic antitumor activity against human CRCM404 negative breast cancer cells orthotopically xenografted in NSG mouse model of PDX assessed as reduction ALDHbr cells at 3 mg/kg, ip daily for 14 days cotreated with JQ1 by LSR2 cytometer analysis; format: functional; conditions: time 14 day
[11] = Antitumor activity against human BrCa-MZ-01 cells assessed as K-score by measuring ALDHbr cells by LSR2 cytometer; format: functional; summary of the method: as §4
Breast cancer cell line [12] = assay: Antitumor activity against human CRCM434 negative breast cancer cells orthotopically xenografted in NSG mouse model of PDX assessed as reduction in tumor volume at 3 mg/kg, ip daily for 14 days; format: functional, organism-based; conditions: time 14.0 day; summary of the method: as §3
SUM-159-PT [13] = assay: Induction of apoptosis in human SUM159 cells expressing ALDH upto 5 uM incubated for 72 hrs by ALDEFLUOR/YO-PRO-3/ Hoechst 33342 staining based high content imaging microscopic analysis; format: functional, cell-based; summary of the method: as §2
SUM-159-PT [14] = assay: Synergistic anticancer activity against human SUM159 cells expressing BFP assessed as reduction in ALDHbr cell 50 nM in presence of JQ1 by LSR2 cytometer analysis; format: functional
Breast cancer cell line [15] = assay: Synergistic antitumor activity against human CRCM494 negative breast cancer cells orthotopically xenografted in NSG mouse model of PDX assessed as reduction ALDHbr cells at 3 mg/kg, ip daily for 14 days cotreated with JQ1 by LSR2 cytometer analysis; format: functional; conditions: time 14 day
[16] = Antitumor activity against human S68 cells assessed as K-score by measuring ALDHbr cells by LSR2 cytometer; format: functional; summary of the method: as §4
Breast cancer cell line [17] = assay: Synergistic antitumor activity against human CRCM434 negative breast cancer cells orthotopically xenografted in NSG mouse model of PDX assessed as reduction ALDHbr cells at 3 mg/kg, ip daily for 14 days cotreated with JQ1 by LSR2 cytometer analysis; format: functional; conditions: time 14 day
MDA-MB-436 = assay: Antitumor activity against human MDA-MB-436 cells assessed as K-score by measuring ALDHbr cells by LSR2 cytometer; format: functional; summary of the method: as §4
Breast cancer cell line [18] = assay: Antitumor activity against human CRCM494 negative breast cancer cells orthotopically xenografted in NSG mouse model of PDX assessed as reduction in tumor volume at 3 mg/kg, ip daily for 14 days; format: functional, organism-based; conditions: time 14.0 day; summary of the method: as §3
SUM149PT = assay: Antitumor activity against human SUM149 cells assessed as K-score by measuring ALDHbr cells by LSR2 cytometer; format: functional; summary of the method: as §4
Breast cancer cell line [19] = assay: Antitumor activity against human reimplanted CRCM404 negative breast cancer cells orthotopically xenografted in NSG mouse model of PDX assessed as reduction tumor volume at 3 mg/kg, ip daily for 14 days by limiting dilation analysis; format: functional, organism-based; conditions: time 14.0 day; summary of the method: as §5
Breast cancer cell line [20] = assay: Antitumor activity against human reimplanted CRCM434 negative breast cancer cells orthotopically xenografted in NSG mouse model of PDX assessed as reduction tumor volume at 3 mg/kg, ip daily for 14 days by limiting dilation analysis; format: functional, organism-based; conditions: time 14.0 day; summary of the method: as §5
SUM-159-PT [21] = assay: Synergistic anticancer activity against human SUM159 cells assessed as decrease in primary tumor sphere formation at 62 nM incubated for 72 hrs in presence of JQ1 by Extreme limiting dilution analysis; format: functional
Summary of the method: (§6)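 72 h adherent pretreatment (Sal/JQ1 62 nM/62 nM; docetaxel added at 2 nM where used), then single cells plated in ultra-low attachment 96-well plates in serum-free mammary epithelium basal medium at 25/10/5/3/2/1 cells/well (18–36 wells/condition). Wells with ≥1 sphere after 10 days scored positive; sphere-forming frequency by ELDA. Secondary spheres from dissociated primary spheres. n = 4; pairwise chi-square.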

SUM-159-PT [22] = assay: Anticancer activity against human SUM159 cells assessed as effect on RFP+/BFP+ cell ratio upto 5 uM after 72 hrs by […]; format: functional, cell-based
SUM-159-PT [23] = assay: Anticancer activity against human SUM159 cells expressing BFP assessed as reduction in ALDHbr cell at 50 nM by LSR2 cytometer analysis; format: functional
Breast cancer cell line [24] = assay: Antitumor activity against human CRCM494 negative breast cancer cells orthotopically xenografted in NSG mouse model of PDX assessed as reduction ALDHbr cells at 3 mg/kg, ip daily for 14 days by LSR2 cytometer analysis; format: functional, organism-based; conditions: time 14.0 day; summary of the method: as §3
SUM-159-PT [25] = assay: Synergistic anticancer activity against human SUM159 cells assessed as decrease in secondary tumor sphere formation at 62 nM incubated for 72 hrs in presence of JQ1 by Extreme limiting dilution analysis; format: functional; summary of the method: as §6

## CC[C@@H](C(=O)[C@@H](C)[C@@H](O)[C@H](C)[C@@H]1O[C@@H]([C@@H](CC)C(=O)O)CC[C@@H]1C)[C@H]1O[C@]2(C=C[C@@H](O)[C@]3(CC[C@@](C)([C@H]4CC[C@](O)(CC)[C@H](C)O4)O3)O2)[C@H](C)C[C@@H]1C [SALINOMYCIN]
SUM-159-PT [1]
  Activity: Active
SUM-159-PT [2]
  Activity: Active
SUM-159-PT [3]
  Activity: Active
Breast cancer cell line [4]
  Activity: inactive
Breast cancer cell line [5]
  Activity: Active
SUM-159-PT [6]
  Activity: Active
Breast cancer cell line [7]
  Activity: Active
SUM-159-PT [8]
  Activity: -0.14
Breast cancer cell line [9]
  Activity: Active
Breast cancer cell line [10]
  fold change (FC): 2
[11]
  Activity: -0.07
Breast cancer cell line [12]
  Activity: inactive
SUM-159-PT [13]
  Activity: Active
SUM-159-PT [14]
  fold change (FC): 4
Breast cancer cell line [15]
  fold change (FC): 2
[16]
  Activity: -0.19
Breast cancer cell line [17]
  fold change (FC): 2
MDA-MB-436
  Activity: -0.12
Breast cancer cell line [18]
  Activity: inactive
SUM149PT
  Activity: -0.06
Breast cancer cell line [19]
  Activity: Active
Breast cancer cell line [20]
  Activity: Active
SUM-159-PT [21]
  fold change (FC): 2.4
SUM-159-PT [22]
  Activity: inactive
SUM-159-PT [23]
  fold change (FC): 2
Breast cancer cell line [24]
  Activity: Active
SUM-159-PT [25]
  fold change (FC): 5.4
